Measured values taken from ChEMBL document CHEMBL1629583, “Establishment of in vitro susceptibility testing methodologies and comparative activities of piperacillin in combination with the penem {beta}-lactamase inhibitor BLI-489” (2009).
In brackets after ≈: the same amount, converted by molar mass.

What was measured:
Format in all cases: functional
Klebsiella oxytoca = assay: Antimicrobial activity against Klebsiella oxytoca clinical isolate after 18 to 22 hrs by broth microdilution method in presence of beta-lactamase inhibitor BLI-489
In short: (§1)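 CLSI broth microdilution in Mueller-Hinton II broth. Serial dilutions of piperacillin were tested with BLI-489 held at a constant 4 μg/ml. Inoculum was 10^5 CFU/ml. Plates were incubated 18 to 22 h at 35°C in ambient air. MIC was the lowest concentration giving complete growth inhibition by unaided eye.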

Staphylococcus aureus = assay: Antimicrobial activity against methicillin-susceptible Staphylococcus aureus clinical isolate after 18 to 22 hrs by broth microdilution method in presence of beta-lactamase inhibitor BLI-489
In short: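 Piperacillin serially diluted with BLI-489 held at a constant 4 μg/ml, by CLSI broth microdilution in Mueller-Hinton II broth. Inoculum was 10^5 CFU/ml. Plates were incubated 18 to 22 h at 35°C in ambient air. MIC was the lowest concentration completely inhibiting growth seen by the unaided eye.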

[1] = system: Acinetobacter calcoaceticus; assay: Antimicrobial activity against Acinetobacter calcoaceticus clinical isolate after 18 to 22 hrs by broth microdilution method in presence of beta-lactamase inhibitor Tazobactam
In short: (§2)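 Piperacillin-tazobactam was tested on recent clinical isolates by CLSI broth microdilution in Mueller-Hinton II broth, with tazobactam at constant 4 μg/ml. Wells held 10^5 CFU/ml and were incubated 18 to 22 h at 35°C in ambient air. MIC was the lowest concentration with no growth visible to the unaided eye.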

Pseudomonas aeruginosa = assay: Antimicrobial activity against Pseudomonas aeruginosa clinical isolate after 18 to 22 hrs by broth microdilution method in presence of beta-lactamase inhibitor Tazobactam
In short: (§3)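 Piperacillin-tazobactam was tested by CLSI broth microdilution in Mueller-Hinton II broth against clinical isolates. Inoculum was 10^5 CFU/ml, with 18 to 22 h incubation at 35°C in ambient air. MIC was read as the lowest concentration completely inhibiting visible growth.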

Klebsiella pneumoniae [2] = assay: Antimicrobial activity against AmpC- producing Klebsiella pneumoniae clinical isolate after 18 to 22 hrs by broth microdilution method in presence of beta-lactamase inhibitor Tazobactam; in short: as §2
[3] = system: Bacteroides thetaiotaomicron; assay: Antimicrobial activity against Bacteroides thetaiotaomicron clinical isolate after 18 to 22 hrs by broth microdilution method
[4] = system: Acinetobacter haemolyticus; assay: Antimicrobial activity against Acinetobacter haemolyticus clinical isolate after 18 to 22 hrs by broth microdilution method in presence of beta-lactamase inhibitor BLI-489
In short: (§4)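 CLSI broth microdilution in Mueller-Hinton II broth. Piperacillin serial dilutions were combined with BLI-489 held constant at 4 μg/ml. Inoculum was 10^5 CFU/ml. Plates were incubated 18 to 22 h at 35°C in ambient air. MIC was the lowest concentration completely inhibiting growth seen by the unaided eye. Piperacillin-tazobactam interpretive criteria were applied.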

Citrobacter koseri = assay: Antimicrobial activity against Citrobacter koseri clinical isolate after 18 to 22 hrs by broth microdilution method in presence of beta-lactamase inhibitor BLI-489; in short: as §4
Klebsiella pneumoniae [5] = assay: Antimicrobial activity against Klebsiella pneumoniae clinical isolate after 18 to 22 hrs by broth microdilution method in presence of beta-lactamase inhibitor Tazobactam; in short: as §3
Streptococcus pneumoniae [6] = assay: Antimicrobial activity against penicillin-intermediate Streptococcus pneumoniae clinical isolate after 18 to 22 hrs by broth microdilution method in presence of beta-lactamase inhibitor Tazobactam
In short: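 Broth microdilution per CLSI in Mueller-Hinton II broth supplemented with 5% lysed horse blood, using serial dilutions of piperacillin-tazobactam. Inoculum was 10^5 CFU/ml. Incubation was 18 to 22 h at 35°C in ambient air. MIC was the lowest concentration with no growth visible to the unaided eye.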

Proteus mirabilis = assay: Antimicrobial activity against Proteus mirabilis clinical isolate after 18 to 22 hrs by broth microdilution method in presence of beta-lactamase inhibitor Tazobactam; in short: as §3
Proteus vulgaris = assay: Antimicrobial activity against Proteus vulgaris clinical isolate after 18 to 22 hrs by broth microdilution method in presence of beta-lactamase inhibitor BLI-489; in short: as §1
[7] = system: Haemophilus parainfluenzae; assay: Antimicrobial activity against Haemophilus parainfluenzae clinical isolate after 18 to 22 hrs by broth microdilution method in presence of beta-lactamase inhibitor Tazobactam
In short: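 […] was used for CLSI broth microdilution with piperacillin-tazobactam. Inoculum was 10^5 CFU/ml, incubated 18 to 22 h at 35°C in ambient air. MIC was the lowest concentration with no growth visible to the unaided eye.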

Burkholderia cepacia = assay: Antimicrobial activity against Burkholderia cepacia clinical isolate after 18 to 22 hrs by broth microdilution method in presence of beta-lactamase inhibitor BLI-489; in short: as §4
Providencia stuartii = assay: Antimicrobial activity against Providencia stuartii clinical isolate after 18 to 22 hrs by broth microdilution method in presence of beta-lactamase inhibitor Tazobactam; in short: as §3
Enterobacter cloacae = assay: Antimicrobial activity against AmpC beta-lactamase-producing Enterobacter cloacae clinical isolate after 18 to 22 hrs by broth microdilution method in presence of beta-lactamase inhibitor BLI-489; in short: as §4
Providencia rettgeri = assay: Antimicrobial activity against Providencia rettgeri clinical isolate after 18 to 22 hrs by broth microdilution method in presence of beta-lactamase inhibitor Tazobactam; in short: as §3
Escherichia coli = assay: Antimicrobial activity against class A extended spectrum beta-lactamase- and class D OXA- producing Escherichia coli clinical isolate after 18 to 22 hrs by broth microdilution method in presence of beta-lactamase inhibitor Tazobactam
Acinetobacter junii = assay: Antimicrobial activity against Acinetobacter junii clinical isolate after 18 to 22 hrs by broth microdilution method in presence of beta-lactamase inhibitor Tazobactam; in short: as §2
Streptococcus pneumoniae [8] = assay: Antimicrobial activity against penicillin-resistant Streptococcus pneumoniae clinical isolate after 18 to 22 hrs by broth microdilution method in presence of beta-lactamase inhibitor Tazobactam
In short: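 CLSI broth microdilution in Mueller-Hinton II broth with 5% lysed horse blood. Antibiotic in serial dilution with the β-lactamase inhibitor held at a constant 4 μg/ml. Inoculum 10^5 CFU/ml. Incubated 18 to 22 h at 35°C in ambient air. MIC is the lowest concentration with no growth visible to the eye.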

Enterococcus hirae = assay: Antimicrobial activity against Enterococcus hirae clinical isolate after 18 to 22 hrs by broth microdilution method in presence of beta-lactamase inhibitor Tazobactam; in short: as §3

SMILES: CCN1CCN(C(=O)N[C@@H](C(=O)N[C@@H]2C(=O)N3[C@@H]2SC(C)(C)[C@@H]3C(=O)O)c2ccccc2)C(=O)C1=O [PIPERACILLIN]
- MIC50 (Klebsiella oxytoca): 2 µg/mL
- MIC90 (Klebsiella oxytoca): 8 µg/mL
- MIC50 (Staphylococcus aureus): 0.25 µg/mL
- MIC90 (Staphylococcus aureus): 0.5 µg/mL
- MIC50 [1]: > 128 µg/mL
- MIC90 [1]: > 128 µg/mL
- MIC50 (Pseudomonas aeruginosa): 16 µg/mL
- MIC90 (Pseudomonas aeruginosa): > 128 µg/mL
- MIC50 (Klebsiella pneumoniae [2]): 32 µg/mL
- MIC90 (Klebsiella pneumoniae [2]): > 128 µg/mL
- MIC50 [3]: 32 µg/mL (≈ 61.8 µM)
- MIC90 [3]: > 128 µg/mL
- MIC50 [4]: 4 µg/mL
- MIC90 [4]: 16 µg/mL
- MIC50 (Citrobacter koseri): 2 µg/mL
- MIC90 (Citrobacter koseri): 8 µg/mL
- MIC50 (Klebsiella pneumoniae [5]): 2 µg/mL
- MIC90 (Klebsiella pneumoniae [5]): 16 µg/mL
- MIC50 (Streptococcus pneumoniae [6]): 0.5 µg/mL
- MIC90 (Streptococcus pneumoniae [6]): 1 µg/mL
- MIC50 (Proteus mirabilis): 0.25 µg/mL
- MIC90 (Proteus mirabilis): 2 µg/mL
- MIC50 (Proteus vulgaris): 0.5 µg/mL
- MIC90 (Proteus vulgaris): 1 µg/mL
- MIC50 [7]: 0.06 µg/mL
- MIC90 [7]: 0.25 µg/mL
- MIC50 (Burkholderia cepacia): 1 µg/mL
- MIC90 (Burkholderia cepacia): 2 µg/mL
- MIC50 (Providencia stuartii): 2 µg/mL
- MIC90 (Providencia stuartii): 16 µg/mL
- MIC50 (Enterobacter cloacae): 2 µg/mL
- MIC90 (Enterobacter cloacae): 8 µg/mL
- MIC50 (Providencia rettgeri): 2 µg/mL
- MIC90 (Providencia rettgeri): 16 µg/mL
- MIC50 (Escherichia coli): 1 µg/mL
- MIC90 (Escherichia coli): 2 µg/mL
- MIC50 (Acinetobacter junii): ≤ 0.12 µg/mL
- MIC90 (Acinetobacter junii): 32 µg/mL
- MIC50 (Streptococcus pneumoniae [8]): 2 µg/mL
- MIC90 (Streptococcus pneumoniae [8]): 4 µg/mL
- MIC50 (Enterococcus hirae): 4 µg/mL
- MIC90 (Enterococcus hirae): 16 µg/mL
